Test results as given in ChEMBL document CHEMBL3091291, “Synthesis and pharmacological characterization of benzenesulfonamides as dual species inhibitors of human and murine mPGES-1” (Bioorg Med Chem, 2013).
pIC50: −log10 of the molar value. Calls of active or inactive are those of the source. The rule behind the calls is not given here.

Experiments:
[1] = target: T1, Prostaglandin E synthase (Homo sapiens) (UniProt O14684); assay: Inhibition of mPGES-1 in human HeLa cells using PGH2 as substrate assessed as inhibition of IL-1beta/TNFalpha-stimulated PGE2 production at 10 uM after 24 hrs by LC-MS/MS analysis; type: cell-based
T1 sequence (whole entry): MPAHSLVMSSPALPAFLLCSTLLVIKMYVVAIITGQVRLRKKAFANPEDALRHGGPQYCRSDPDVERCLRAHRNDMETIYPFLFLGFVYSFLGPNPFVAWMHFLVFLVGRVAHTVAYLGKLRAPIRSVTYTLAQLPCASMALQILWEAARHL
Procedure, shortened: (§1)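 HeLa cells (2 × 10⁴ per well) grown 24 h at 37 °C, then given fresh medium with 1 ng/mL IL-1b + 5 ng/mL TNFa (or PBS for unstimulated control) plus compound (1, 10 or 100 µM) or DMSO for 24 h at 37 °C. Supernatant mixed with H₃PO₄, EDTA and deuterated internal standards; PGE₂ measured by SPE and LC–MS/MS.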

[2] = target: T2, Prostaglandin G/H synthase 1 (Ovis aries) (UniProt P05979); assay: Inhibition of ovine COX1 using […] at 10 uM by LC-MS/MS analysis
T2 sequence (whole entry): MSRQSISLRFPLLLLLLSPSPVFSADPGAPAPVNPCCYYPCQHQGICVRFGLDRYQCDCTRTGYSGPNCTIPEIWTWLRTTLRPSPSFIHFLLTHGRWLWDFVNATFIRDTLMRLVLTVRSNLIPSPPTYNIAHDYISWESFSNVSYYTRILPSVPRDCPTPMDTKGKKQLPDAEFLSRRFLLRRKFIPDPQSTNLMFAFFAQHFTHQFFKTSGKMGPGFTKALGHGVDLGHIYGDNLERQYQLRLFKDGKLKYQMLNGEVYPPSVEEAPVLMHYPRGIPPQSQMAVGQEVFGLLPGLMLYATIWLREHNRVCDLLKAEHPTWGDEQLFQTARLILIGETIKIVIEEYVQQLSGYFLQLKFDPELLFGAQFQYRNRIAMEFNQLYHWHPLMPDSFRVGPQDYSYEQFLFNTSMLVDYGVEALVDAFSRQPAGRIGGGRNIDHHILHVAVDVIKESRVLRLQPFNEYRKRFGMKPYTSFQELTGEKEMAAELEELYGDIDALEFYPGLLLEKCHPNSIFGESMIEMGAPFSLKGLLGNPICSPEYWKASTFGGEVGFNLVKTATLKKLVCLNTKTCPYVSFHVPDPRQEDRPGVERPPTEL
Procedure, shortened: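 Ovine COX-1 and recombinant human COX-2 tested directly with a commercial COX inhibitor screening kit, following the manufacturer's protocol. COX-derived PGH₂ reduced with SnCl₂; the resulting PGE₂, PGD₂ and PGF₂a diluted in MeOH, spiked with deuterated internal standards and quantified by SPE and LC–MS/MS.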

[3] = target: T1, Prostaglandin E synthase (Homo sapiens); assay: Inhibition of mPGES-1 in human HeLa cells using PGH2 as substrate assessed as inhibition of IL-1beta/TNFalpha-stimulated PGE2 production at 1 to 10 uM after 24 hrs by LC-MS/MS analysis; type: cell-based; procedure, shortened: as §1
Prostaglandin E synthase = target: T3, Prostaglandin E synthase (Homo sapiens, UniProt O14684); assay: Inhibition of mPGES-1 in human HeLa cells using PGH2 as substrate assessed as inhibition of IL-1beta/TNFalpha-stimulated PGE2 production preincubated for 30 mins followed by substrate addition measured after 1 min by LC-MS/MS analysis; type: cell-based
T3 sequence (O14684 whole entry): T1 sequence (whole entry)
Procedure, shortened: (§2)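 Microsomal fraction from HeLa, NIH-3T3 or RAW 264.7 cells, obtained by sonication and ultracentrifugation, resuspended in 0.1 M KPi pH 7.4 with 2.5 mM reduced GSH. Protein at 0.15 mg/mL (HeLa, NIH) or 0.3 mg/mL (RAW) incubated with compound 30 min on ice. Reaction started with 20 µM PGH₂, stopped after 1 min with FeCl₂/citric acid. PGE₂ quantified by SPE and LC–MS/MS. IC50 from four-parameter logistic fit of increasing concentrations.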

[4] = target: T4, Prostaglandin G/H synthase 2 (Homo sapiens) (UniProt P35354); assay: Inhibition of LPS-stimulated COX2 in human whole blood assessed as reduction in PGE2 production by measuring remaining activity at 100 uM preincubated for 15 mins followed by LPS addition measured after 24 hrs by LC-MS/MS analysis
T4 sequence (whole entry): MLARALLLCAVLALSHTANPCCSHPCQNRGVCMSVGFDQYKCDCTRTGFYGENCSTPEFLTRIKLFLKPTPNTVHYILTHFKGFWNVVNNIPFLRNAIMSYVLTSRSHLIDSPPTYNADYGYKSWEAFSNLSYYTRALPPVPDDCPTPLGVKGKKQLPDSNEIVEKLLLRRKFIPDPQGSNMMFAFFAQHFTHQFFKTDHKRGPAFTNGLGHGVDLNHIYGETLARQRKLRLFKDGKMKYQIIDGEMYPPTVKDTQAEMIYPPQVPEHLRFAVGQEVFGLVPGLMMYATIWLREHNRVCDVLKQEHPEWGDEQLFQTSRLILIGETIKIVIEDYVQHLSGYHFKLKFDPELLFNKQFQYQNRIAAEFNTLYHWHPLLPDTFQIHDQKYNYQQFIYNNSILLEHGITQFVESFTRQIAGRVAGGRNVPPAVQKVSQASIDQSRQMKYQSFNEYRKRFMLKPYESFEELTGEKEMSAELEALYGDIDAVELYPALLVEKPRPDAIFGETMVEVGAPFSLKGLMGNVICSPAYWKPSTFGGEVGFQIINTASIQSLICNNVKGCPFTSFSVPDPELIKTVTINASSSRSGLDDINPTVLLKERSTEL
Procedure, shortened: (§3)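 Heparinized human whole blood (500 µL) mixed with compound in DMSO, with acetylsalicylic acid added to block COX-1, held 15 min at 37 °C, then stimulated with LPS in autologous plasma to induce COX-2/mPGES-1. After 24 h at 37 °C, samples chilled 5 min on ice; plasma collected, prostaglandins extracted and measured by LC–MS/MS. Remaining activity given relative to vehicle control.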

[5] = target: T5, Prostaglandin E synthase (Mus musculus) (UniProt Q9JM51); assay: Inhibition of mPGES-1 in Swiss mouse NIH/3T3 cells using PGH2 as substrate assessed as inhibition of IL-1beta/TNFalpha-stimulated PGE2 production at 5 uM preincubated for 30 mins followed by substrate addition measured after 1 min by LC-MS/MS analysis; type: cell-based; procedure, shortened: as §2
T5 sequence (whole entry): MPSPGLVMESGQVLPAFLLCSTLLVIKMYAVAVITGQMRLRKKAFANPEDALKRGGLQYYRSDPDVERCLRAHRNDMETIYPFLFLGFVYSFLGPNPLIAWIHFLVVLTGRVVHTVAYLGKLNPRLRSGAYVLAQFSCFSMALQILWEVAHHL

[6] = target: T4, Prostaglandin G/H synthase 2 (Homo sapiens); assay: Inhibition of LPS-stimulated COX2 in human whole blood assessed as reduction in PGF2alpha production by measuring remaining activity at 100 uM preincubated for 15 mins followed by LPS addition measured after 24 hrs by LC-MS/MS analysis; procedure, shortened: as §3

inhibition [1] | inhibition [2] | inhibition [3] | pIC50 (Prostaglandin E synthase) | Activity [4] | inhibition [5] | Activity [6] | SMILES
Active | 0.3% | inactive | 6.00 | 88.7% | 65.1% | 92.5% | O=C(O)c1ccc(S(=O)(=O)N(Cc2ccccc2)Cc2ccc(Oc3ccccc3)cc2)cc1
inactive | < 0% | inactive | 4.86 | 74.4% | 10.6% | 107% | COc1ccc(CN(Cc2ccccc2)S(=O)(=O)c2ccc(C(=O)O)cc2)cc1
Active | 10.3% | inactive | 4.99 | 39% | 48.5% | 114% | COc1ccc(CN(CC2CCCCC2)S(=O)(=O)c2ccc(C(=O)O)cc2)cc1
Active | < 0% | inactive | 5.14 | 61.2% | 67.9% | 90.9% | O=C(O)c1ccc(S(=O)(=O)N(Cc2ccccc2)Cc2ccc(Nc3ccccc3)cc2)cc1
Active | 12.4% | inactive | 5.77 | 66.8% | 71.2% | 86.8% | O=C(O)c1ccc(S(=O)(=O)N(Cc2ccccc2)c2ccc(Oc3ccccc3)cc2)cc1
